Experimental data from different studies.
Target: Rho-associated protein kinase 2 (ROCK2, Homo sapiens, UniProt O75116)

The remaining activity of `Oc1cccc(-c2nc(N3CCOCC3)c3oc4ncccc4c3n2)c1` is reported as 91% (enzyme activity, inhibitor; 10 µM).
The inhibition of `Cn1cncc1C1=CN(c2ncnc3[nH]cnc23)CCS1` is reported as 19.6% (enzyme activity, inhibitor, radiometric; 50 nM).
For `NS(=O)(=O)c1cc(NC(=O)C2(c3ccccc3Cl)CC2)ccc1Oc1cccc(Cl)c1`, the remaining binding was 100% (cell-free assay, competition with immobilised ligand; 1 µM).
`c1ccc2c(-c3ccncc3)c[nH]c2c1` has a remaining signal of 71.9% (cell-free assay; 0.5 µM).
For `Nc1ncnc2occ(-c3ccc(NC(=O)Nc4cc(C(F)(F)F)ccc4F)cc3)c12`, the remaining signal was 0% (cell-free assay, inhibitor; 20 µM).
`CC(C)(C)C(=O)c1sc(NC2CCCCC2)nc1N` has a remaining activity of 107% (enzyme activity, inhibitor; 10 µM).
For `N#CCCc1ccc2c(c1)-c1[nH]c3ccc([N+](=O)[O-])cc3c1CC(=O)N2`, the remaining signal was 28.6% (cell-free assay; 0.5 µM).
For `Cc1cc(NC(=O)c2cccc3cc(-c4cccc5[nH]nc(N)c45)ccc23)ccc1F`, the activity vs control was 98% (enzyme activity, inhibitor; 0.1 µM).
For `Cn1cnc(Br)c1C1=CN(c2ncnc3[nH]cnc23)CCS1`, the inhibition was 77.6% (enzyme activity, inhibitor, radiometric; 2 µM).
`Cc1c(NC(=O)c2cc(C(N)=O)nc3cc(F)ccc23)c(C(F)(F)F)nn1Cc1ccc(C(C)(C)C)cc1` has a remaining binding of 100% (cell-free assay, competition with immobilised ligand; 1 µM).
`Nc1nc(Nc2ccccc2)sc1C(=O)c1c(F)cccc1F` has a remaining activity of 55% (enzyme activity, inhibitor; 10 µM).
The inhibition of `CC/C(=N\NC(=O)NCc1cccc(O)c1)c1ccc(O)c(C)c1O` is reported as 82.6% (enzyme activity, inhibitor; 0.1 µM).
`FC(F)c1nc2ccccc2n1-c1nc(N2CCOCC2)nc(N2CCOCC2)n1` gave a remaining activity of 85% (enzyme activity, inhibitor; 10 µM).
`O=C1NC(c2ccccn2)Sc2ccccc21` (stereo not drawn) has a remaining binding of 67% (cell-free assay, competition with immobilised ligand; 1 µM).
With `O=C(CSc1nc2nccnc2c(=O)n1CCc1ccccc1)Nc1nccs1` the inhibition was 2% (enzyme activity, inhibitor; 10 µM).
`CCCOc1ccc(OC)c(F)c1C(=O)c1ccc(C(=O)N[C@@H]2CNC[C@H]2NC(=O)c2ccc3[nH]ncc3c2)cc1` has a remaining activity of 4% (enzyme activity, inhibitor; 0.75 µM).
`O=C(Nc1cnc(Oc2ccc(F)cc2)nc1)N1CCc2ncccc2[C@@H]1c1ccc(F)cc1` has a remaining binding of 100% (cell-free assay, competition with immobilised ligand; 1 µM).
`C=CC(=O)Nc1cc(Nc2nccc(Nc3cc(Cl)c(F)cc3C(C)(C)O)n2)c(OC)cc1N1CC[C@@H](N(C)C)C1` gave an inhibition of 15% (enzyme activity, inhibitor; 1 µM).
`CNCc1ccc(-c2cc(-c3nc(-c4ccc(S(=O)(=O)C(C)C)cc4)cnc3N)on2)cc1` gave an inhibition of 0% (enzyme activity, inhibitor; 0.4 µM).
For `Fc1cccc(-n2cnc3c(NCc4nc5c(F)c(F)ccc5[nH]4)nc(N4CCOCC4)nc32)c1`, the binding vs control was 54% (binding, competition with immobilised ligand; 10 µM).
`CC(C)(O)[C@H]1CC[C@H](Nc2ccc3ncc(-c4cccc(C(F)(F)F)c4)n3n2)CC1` has a remaining activity of 92.8% (enzyme activity, inhibitor; 1 µM).
With `C[C@H](c1ccnc(Nc2nc3ccc(-c4cc(N(C)C)ncn4)cc3[nH]2)c1)N1CCN(C(=O)CC(F)(F)F)CC1` the remaining binding was 100% (cell-free assay, competition with immobilised ligand; 0.1 µM).
`Cc1ccc(Nc2nccc(N(C)c3ccc4c(C)n(C)nc4c3)n2)cc1S(N)(=O)=O` gave an inhibition of -27% (enzyme activity, inhibitor; 10 µM).
For `CC(C)(C)c1nc2c(s1)c1nc(N)ncc1c1ccc(NS(=O)(=O)c3c(F)cccc3F)c(F)c12`, the remaining activity was 100% (enzyme activity, inhibitor, radiometric; 1 µM).
With `CO[C@@H](C)c1c(Nc2ccc([C@@H](N(C)C(=O)C3CCS(=O)(=O)CC3)C(F)(F)F)cc2)cnc2cc(Cl)nn12` the remaining binding was 100% (cell-free assay, competition with immobilised ligand; 1 µM).
The inhibition of `CCCS(=O)(=O)Nc1ccc(F)c(C(=O)c2c[nH]c3ncc(-c4ccc(Cl)cc4)cc23)c1F` is reported as under 10% (enzyme activity, inhibitor; 1 µM).
The remaining activity of `Cc1ccc(C(=O)Nc2ccc(CN3CCN(C)CC3)c(C(F)(F)F)c2)cc1C#Cc1cnc2cccnn12` is reported as 89% (enzyme activity, inhibitor; 23.5 nM).
The remaining signal of `O=S(=O)(NCCNC/C=C/c1ccc(Br)cc1)c1cccc2cnccc12` is reported as 15.4% (cell-free assay; 0.5 µM).
`CCOc1cc(-c2nncn2C)ccc1Nc1ncc2cc(C)nc(NCC(C)(C)C)c2n1` gave an inhibition of under 15% (enzyme activity, inhibitor, FRET; 1 µM).
`O=C(Nc1cnn(-c2csc(C(=O)NC3COC3)c2)c1)Nc1c(F)cccc1Cl` has a remaining activity of 107% (enzyme activity, inhibitor; 5 µM).
With `CCN(CC)CCNC(=O)c1c(C)[nH]c(/C=C2\C(=O)Nc3ccc(F)cc32)c1C` the remaining signal was 72.1% (cell-free assay; 0.5 µM).
With `COc1cc(Nc2cnc(C#N)c(O[C@H](C)CN(C)C)n2)ncc1-c1cnn(C)c1` the remaining activity was 40% (enzyme activity, inhibitor, radiometric; 10 µM).
`O=C(NCc1ncc(C(F)(F)F)cc1Cl)c1ccc2c(c1)C1(CCS(=O)(=O)CC1)[C@H](C1CC1)N2S(=O)(=O)c1ccc(F)cc1` gave a remaining binding of 95% (cell-free assay, competition with immobilised ligand; 1 µM).
For `CNC(=O)c1cc(Oc2ccc(NC(=O)Nc3ccc(Cl)c(C(F)(F)F)c3)cc2)ccn1`, the inhibition was 38% (enzyme activity, inhibitor; 10 µM).
`CCS(=O)(=O)c1cc2cc(C[C@@](O)(CC(C)(C)c3ccc(F)cc3C(N)=O)C(F)(F)F)[nH]c2cn1` has a remaining binding of 76% (cell-free assay, competition with immobilised ligand; 1 µM).
For `COc1cc2ncnc(Nc3ccc(Oc4ccccc4)c(C)c3C)c2cc1OC`, the inhibition was 8% (enzyme activity, inhibitor; 1 µM).
